Results: ChEMBL document CHEMBL5385905, “Design, synthesis and characterisation of a novel type II B-RAF paradox breaker inhibitor” (Eur J Med Chem, 2023)
Active and inactive are the calls of the source. The calls are words filed in the database; no cut-off is given here.

Legend:
A-375 [1] = assay: Cytotoxicity against human A-375 cells expressing B-RAF V600E mutant assessed as inhibition of cell proliferation incubated for 96 hrs by MTT assay; assay type: functional, cell-based
In short: (§1)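 SW620 (ATCC) seeded at 4000 cells/well and A375 (ATCC) at 1000 cells/well in 96-well format. Compounds added the next day at increasing concentrations. Exposure 96 h. Viability read by MTT method per Mosmann.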

SW-620 [2] = assay: Cytotoxicity against human SW620 cells incubated for 96 hrs by MTT assay; assay type: functional, cell-based; in short: as §1
A-375 [3] = assay: Cytotoxicity against human A-375 cells incubated for 96 hrs by MTT assay; assay type: functional, cell-based; settings: A-375, 96 h; in short: as §1
SW-620 [4] = assay: Cytotoxicity against human SW620 cells expressing wild type B-RAF assessed as inhibition of cell proliferation incubated for 96 hrs by MTT assay; assay type: functional, cell-based; in short: as §1
SW620 [5] = assay: Inhibition of MAPK pathway in human SW620 cells expressing wild type B-RAF assessed as downregulation of ERK phosphorylation incubated for 1 to 4 hrs by immunoblotting analysis; assay type: cell-based; settings: time 1-4 hrs
In short: (§2)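 SW620 seeded at 750 000 and A375 at 300 000 cells/well in 6-well format, grown 48 h to 75% confluence. Treated with increasing compound concentrations for 1 or 4 h. Lysis in 10 mM Tris-HCl, 1% SDS, 20 mM Na3VO4. 10–25 µg protein run on SDS-PAGE, transferred to PVDF, probed for MEK, phospho-MEK, phospho-ERK, B-Raf and actin. Read by LI-COR Odyssey.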

[6] = molecular target: Platelet-derived growth factor receptor beta (Homo sapiens) (UniProt P09619); assay: Inhibition of PDGFRB (unknown origin) at 1 uM relative to control
A-375 [7] = assay: Inhibition of MAPK pathway in human A-375 cells expressing B-RAF V600E mutant assessed as downregulation of ERK phosphorylation incubated for 1 to 4 hrs by immunoblotting analysis; assay type: cell-based; settings: time 1-4 hrs; in short: as §2
SW620 [8] = assay: Inhibition of MAPK pathway in human SW620 cells expressing wild type B-RAF assessed as downregulation of MEK phosphorylation incubated for 1 to 4 hrs by immunoblotting analysis; assay type: cell-based; settings: time 1-4 hrs; in short: as §2
[9] = molecular target: Dual specificity mitogen-activated protein kinase kinase 4 (Homo sapiens) (UniProt P45985); assay: Inhibition of MEK4 (unknown origin) at 1 uM relative to control
[10] = molecular target: Tyrosine-protein kinase Fgr (Homo sapiens) (UniProt P09769); assay: Inhibition of FGR (unknown origin) at 1 uM relative to control
[11] = molecular target: T1, Dual specificity mitogen-activated protein kinase kinase 5 (Homo sapiens) (UniProt Q13163); assay: Inhibition of MEK5 (unknown origin) at 1 uM relative to control
T1 sequence (whole entry): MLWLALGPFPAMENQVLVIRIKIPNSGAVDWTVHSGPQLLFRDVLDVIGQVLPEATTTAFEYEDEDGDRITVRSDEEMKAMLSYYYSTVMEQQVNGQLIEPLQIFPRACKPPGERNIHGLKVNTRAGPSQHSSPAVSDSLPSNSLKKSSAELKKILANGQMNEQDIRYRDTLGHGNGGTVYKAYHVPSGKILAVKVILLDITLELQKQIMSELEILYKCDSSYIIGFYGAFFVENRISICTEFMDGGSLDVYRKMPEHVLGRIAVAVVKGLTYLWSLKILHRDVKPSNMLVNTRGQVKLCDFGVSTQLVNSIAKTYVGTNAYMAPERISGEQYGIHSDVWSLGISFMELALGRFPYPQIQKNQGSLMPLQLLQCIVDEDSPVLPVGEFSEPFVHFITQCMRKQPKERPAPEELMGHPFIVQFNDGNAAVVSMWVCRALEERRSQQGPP

[12] = molecular target: RAF proto-oncogene serine/threonine-protein kinase (Homo sapiens) (UniProt P04049); assay: Inhibition of RAF1 (unknown origin) at 1 uM relative to control
A-375 [13] = assay: Inhibition of MAPK pathway in human A-375 cells expressing B-RAF V600E mutant assessed as downregulation of MEK phosphorylation incubated for 1 to 4 hrs by immunoblotting analysis; assay type: cell-based; settings: time 1-4 hrs; in short: as §2
[14] = molecular target: Mast/stem cell growth factor receptor Kit (Homo sapiens) (UniProt P10721); assay: Inhibition of KIT (unknown origin) at 1 uM relative to control
[15] = molecular target: Mitogen-activated protein kinase 11 (Homo sapiens) (UniProt Q15759); assay: Inhibition of p-38 beta (unknown origin) at 1 uM relative to control
[16] = molecular target: Proto-oncogene tyrosine-protein kinase Src (Homo sapiens) (UniProt P12931); assay: Inhibition of SRC (unknown origin) at 1 uM relative to control
[17] = molecular target: Platelet-derived growth factor receptor alpha (Homo sapiens) (UniProt P16234); assay: Inhibition of PDGFRA (unknown origin) at 1 uM relative to control
[18] = molecular target: Tyrosine-protein kinase Yes (Homo sapiens) (UniProt P07947); assay: Inhibition of YES (unknown origin) at 1 uM relative to control
[19] = molecular target: Ribosomal protein S6 kinase alpha-1 (Homo sapiens) (UniProt Q15418); assay: Inhibition of RSK1 (unknown origin) at 1 uM relative to control
[20] = molecular target: Tyrosine-protein kinase HCK (Homo sapiens) (UniProt P08631); assay: Inhibition of HCK (unknown origin) at 1 uM relative to control
[21] = molecular target: Tyrosine-protein kinase Blk (Homo sapiens) (UniProt P51451); assay: Inhibition of BLK (unknown origin) at 1 uM relative to control
[22] = molecular target: Macrophage colony-stimulating factor 1 receptor (Homo sapiens) (UniProt P07333); assay: Inhibition of CSF1R (unknown origin) at 1 uM relative to control
[23] = molecular target: Tyrosine-protein kinase TXK (Homo sapiens) (UniProt P42681); assay: Inhibition of TXK (unknown origin) at 1 uM relative to control
[24] = molecular target: Tyrosine-protein kinase Fyn (Homo sapiens) (UniProt P06241); assay: Inhibition of FYN (unknown origin) at 1 uM relative to control
[25] = molecular target: Vascular endothelial growth factor receptor 2 (Homo sapiens) (UniProt P35968); assay: Inhibition of VEGFR2 (unknown origin) at 1 uM relative to control
[26] = molecular target: Tyrosine-protein kinase Lyn (Homo sapiens) (UniProt P07948); assay: Inhibition of LYN (unknown origin) at 1 uM relative to control
[27] = molecular target: Vascular endothelial growth factor receptor 1 (Homo sapiens) (UniProt P17948); assay: Inhibition of FLT1 (unknown origin) at 1 uM relative to control
SW620 [28] = assay: Inhibition of MAPK pathway in human SW620 cells expressing wild type B-RAF assessed as effect on ERK protein expression incubated for 1 to 4 hrs by immunoblotting analysis; assay type: cell-based; settings: time 1-4 hrs
[29] = molecular target: Tyrosine-protein kinase Lck (Homo sapiens) (UniProt P06239); assay: Inhibition of LCK (unknown origin) at 1 uM relative to control
[30] = molecular target: Mitogen-activated protein kinase 14 (Homo sapiens) (UniProt Q16539); assay: Inhibition of p-38 alpha (unknown origin) at 1 uM relative to control
[31] = molecular target: Tyrosine-protein kinase ABL1 (Homo sapiens) (UniProt P00519); assay: Inhibition of ABL1 (unknown origin) at 1 uM relative to control
[32] = molecular target: Vascular endothelial growth factor receptor 3 (Homo sapiens) (UniProt P35916); assay: Inhibition of FLT4 (unknown origin) at 1 uM relative to control
[33] = molecular target: Proto-oncogene tyrosine-protein kinase receptor Ret (Homo sapiens) (UniProt P07949); assay: Inhibition of RET (unknown origin) at 1 uM relative to control
[34] = molecular target: Tyrosine-protein kinase CSK (Homo sapiens) (UniProt P41240); assay: Inhibition of CSK (unknown origin) at 1 uM relative to control
[35] = molecular target: Serine/threonine-protein kinase VRK2 (Homo sapiens) (UniProt Q86Y07); assay: Inhibition of VRK2 (unknown origin) at 1 uM relative to control
[36] = molecular target: Serine/threonine-protein kinase B-raf (Homo sapiens, UniProt P15056, V600E); assay: Inhibition of B-RAF V600E mutant (unknown origin) expressed in Escherichia coli BL21 (DE3)
[37] = molecular target: Serine/threonine-protein kinase B-raf (Homo sapiens, UniProt P15056); assay: Inhibition of wild type B-RAF (unknown origin) expressed in Escherichia coli BL21 (DE3)
[38] = molecular target: Receptor-type tyrosine-protein kinase FLT3 (Homo sapiens) (UniProt P36888); assay: Inhibition of FLT3 (unknown origin) at 1 uM relative to control
[39] = molecular target: Cytoplasmic tyrosine-protein kinase BMX (Homo sapiens) (UniProt P51813); assay: Inhibition of BMX (unknown origin) at 1 uM relative to control
[40] = molecular target: Mitogen-activated protein kinase kinase kinase kinase 4 (Homo sapiens) (UniProt O95819); assay: Inhibition of MAP4K4 (unknown origin) at 1 uM relative to control
[41] = molecular target: Fibroblast growth factor receptor 2 (Homo sapiens) (UniProt P21802); assay: Inhibition of FGFR2 (unknown origin) at 1 uM relative to control
[42] = molecular target: Cyclin-dependent kinase 19 (Homo sapiens) (UniProt Q9BWU1); assay: Inhibition of CDK11 (unknown origin) at 1 uM relative to control
[43] = molecular target: Fibroblast growth factor receptor 1 (Homo sapiens) (UniProt P11362); assay: Inhibition of FGFR1 (unknown origin) at 1 uM relative to control
[44] = Homo sapiens, SW-620, 96 h, read-out: IC50

Sequence of Platelet-derived growth factor receptor beta (Homo sapiens) (P09619 whole entry): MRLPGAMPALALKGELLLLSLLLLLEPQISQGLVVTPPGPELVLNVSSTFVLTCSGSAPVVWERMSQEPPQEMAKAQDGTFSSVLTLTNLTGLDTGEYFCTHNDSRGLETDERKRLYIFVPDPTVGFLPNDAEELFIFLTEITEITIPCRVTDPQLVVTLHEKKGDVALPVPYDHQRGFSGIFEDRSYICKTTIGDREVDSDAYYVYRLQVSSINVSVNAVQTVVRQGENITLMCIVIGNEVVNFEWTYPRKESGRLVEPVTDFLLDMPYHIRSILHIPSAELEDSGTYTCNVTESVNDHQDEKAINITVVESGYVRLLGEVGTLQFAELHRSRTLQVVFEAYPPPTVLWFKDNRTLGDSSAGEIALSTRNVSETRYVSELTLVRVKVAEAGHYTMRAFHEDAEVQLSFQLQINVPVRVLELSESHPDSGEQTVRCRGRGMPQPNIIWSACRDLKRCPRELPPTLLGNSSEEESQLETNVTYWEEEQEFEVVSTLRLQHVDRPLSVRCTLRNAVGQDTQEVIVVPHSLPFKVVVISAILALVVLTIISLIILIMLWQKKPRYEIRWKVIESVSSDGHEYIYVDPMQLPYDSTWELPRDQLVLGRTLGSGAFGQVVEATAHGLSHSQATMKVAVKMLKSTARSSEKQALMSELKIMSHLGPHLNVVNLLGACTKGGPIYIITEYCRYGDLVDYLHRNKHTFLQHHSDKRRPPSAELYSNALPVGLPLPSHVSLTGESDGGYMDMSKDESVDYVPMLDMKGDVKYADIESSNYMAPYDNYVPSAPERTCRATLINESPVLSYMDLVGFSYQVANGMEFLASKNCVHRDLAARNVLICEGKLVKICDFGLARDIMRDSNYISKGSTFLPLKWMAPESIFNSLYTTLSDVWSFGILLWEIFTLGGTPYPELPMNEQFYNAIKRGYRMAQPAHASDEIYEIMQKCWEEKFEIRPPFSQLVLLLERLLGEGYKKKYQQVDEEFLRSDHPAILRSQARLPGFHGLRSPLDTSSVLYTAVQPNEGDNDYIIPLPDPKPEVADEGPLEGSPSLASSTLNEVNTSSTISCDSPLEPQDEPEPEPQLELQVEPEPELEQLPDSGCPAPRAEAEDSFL
Sequence of Tyrosine-protein kinase Blk (Homo sapiens) (P51451 2-505 limits assumed): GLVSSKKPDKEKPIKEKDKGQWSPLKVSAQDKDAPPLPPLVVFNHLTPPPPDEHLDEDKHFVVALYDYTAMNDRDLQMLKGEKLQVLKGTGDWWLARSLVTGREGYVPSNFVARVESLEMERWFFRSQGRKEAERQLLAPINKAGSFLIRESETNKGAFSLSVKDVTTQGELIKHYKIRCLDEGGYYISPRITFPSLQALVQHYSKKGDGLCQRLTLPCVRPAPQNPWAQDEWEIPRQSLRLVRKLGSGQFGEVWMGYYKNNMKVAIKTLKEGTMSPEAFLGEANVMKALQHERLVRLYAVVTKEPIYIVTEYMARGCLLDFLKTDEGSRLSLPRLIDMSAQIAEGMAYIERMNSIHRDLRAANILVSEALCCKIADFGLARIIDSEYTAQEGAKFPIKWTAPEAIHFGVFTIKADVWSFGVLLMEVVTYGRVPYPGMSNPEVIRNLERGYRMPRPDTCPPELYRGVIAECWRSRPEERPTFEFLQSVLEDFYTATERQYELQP
Sequence of RAF proto-oncogene serine/threonine-protein kinase (Homo sapiens) (P04049 whole entry): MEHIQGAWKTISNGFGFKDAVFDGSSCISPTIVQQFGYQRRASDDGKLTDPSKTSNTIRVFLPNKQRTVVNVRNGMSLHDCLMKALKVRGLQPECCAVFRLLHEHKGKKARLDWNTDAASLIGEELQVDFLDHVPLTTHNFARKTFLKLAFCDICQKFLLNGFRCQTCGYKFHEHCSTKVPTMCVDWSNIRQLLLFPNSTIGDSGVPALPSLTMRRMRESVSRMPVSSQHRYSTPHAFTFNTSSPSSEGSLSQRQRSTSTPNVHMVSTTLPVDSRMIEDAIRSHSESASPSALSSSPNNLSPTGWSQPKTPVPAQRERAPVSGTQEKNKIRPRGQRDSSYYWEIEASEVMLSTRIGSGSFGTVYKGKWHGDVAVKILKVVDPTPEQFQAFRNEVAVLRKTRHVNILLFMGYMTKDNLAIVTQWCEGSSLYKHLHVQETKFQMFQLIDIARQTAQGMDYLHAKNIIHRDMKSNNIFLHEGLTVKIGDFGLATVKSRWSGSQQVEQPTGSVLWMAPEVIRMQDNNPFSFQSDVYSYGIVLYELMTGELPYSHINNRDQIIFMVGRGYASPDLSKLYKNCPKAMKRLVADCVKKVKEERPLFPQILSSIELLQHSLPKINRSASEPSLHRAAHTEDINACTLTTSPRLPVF
Sequence of Mast/stem cell growth factor receptor Kit (Homo sapiens) (P10721 whole entry): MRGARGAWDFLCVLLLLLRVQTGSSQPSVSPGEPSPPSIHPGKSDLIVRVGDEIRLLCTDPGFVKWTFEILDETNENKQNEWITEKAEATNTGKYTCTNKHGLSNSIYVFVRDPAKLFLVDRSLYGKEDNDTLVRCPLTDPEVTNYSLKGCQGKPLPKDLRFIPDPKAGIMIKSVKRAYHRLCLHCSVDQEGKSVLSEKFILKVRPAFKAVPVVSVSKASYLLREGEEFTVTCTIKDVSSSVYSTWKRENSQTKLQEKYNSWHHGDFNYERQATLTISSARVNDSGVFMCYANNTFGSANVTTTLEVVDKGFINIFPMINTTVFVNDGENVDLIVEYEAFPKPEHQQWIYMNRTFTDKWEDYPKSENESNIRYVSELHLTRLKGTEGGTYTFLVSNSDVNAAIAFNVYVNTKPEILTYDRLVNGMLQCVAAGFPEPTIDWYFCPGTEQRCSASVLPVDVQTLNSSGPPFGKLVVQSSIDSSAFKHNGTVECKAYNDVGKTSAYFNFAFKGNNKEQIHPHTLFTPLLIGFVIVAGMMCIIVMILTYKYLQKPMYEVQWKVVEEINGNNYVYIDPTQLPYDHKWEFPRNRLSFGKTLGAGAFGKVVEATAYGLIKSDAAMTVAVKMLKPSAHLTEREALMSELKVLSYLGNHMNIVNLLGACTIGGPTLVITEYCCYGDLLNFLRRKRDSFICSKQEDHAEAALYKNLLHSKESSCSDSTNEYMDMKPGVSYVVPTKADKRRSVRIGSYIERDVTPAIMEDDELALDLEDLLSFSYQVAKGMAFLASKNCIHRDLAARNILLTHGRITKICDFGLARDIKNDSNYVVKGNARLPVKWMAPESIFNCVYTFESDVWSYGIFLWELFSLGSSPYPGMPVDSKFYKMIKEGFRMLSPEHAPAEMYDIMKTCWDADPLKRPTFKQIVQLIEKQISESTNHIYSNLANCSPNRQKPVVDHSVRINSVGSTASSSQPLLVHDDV
Sequence of Tyrosine-protein kinase Fgr (Homo sapiens) (P09769 2-529 limits assumed): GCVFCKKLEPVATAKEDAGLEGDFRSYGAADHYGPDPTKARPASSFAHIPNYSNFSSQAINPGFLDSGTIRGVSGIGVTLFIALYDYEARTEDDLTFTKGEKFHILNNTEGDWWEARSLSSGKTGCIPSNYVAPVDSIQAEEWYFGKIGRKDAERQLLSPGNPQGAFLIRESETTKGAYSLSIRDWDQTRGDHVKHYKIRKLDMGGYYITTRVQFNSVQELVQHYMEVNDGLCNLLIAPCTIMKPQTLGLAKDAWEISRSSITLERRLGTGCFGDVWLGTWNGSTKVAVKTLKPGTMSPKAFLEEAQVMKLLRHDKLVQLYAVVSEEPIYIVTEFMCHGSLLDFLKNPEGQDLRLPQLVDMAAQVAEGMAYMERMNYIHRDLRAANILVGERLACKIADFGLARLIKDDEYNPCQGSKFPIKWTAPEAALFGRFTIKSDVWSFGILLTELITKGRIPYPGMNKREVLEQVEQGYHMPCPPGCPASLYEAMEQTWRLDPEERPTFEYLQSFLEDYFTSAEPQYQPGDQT
Sequence of Macrophage colony-stimulating factor 1 receptor (Homo sapiens) (P07333 whole entry): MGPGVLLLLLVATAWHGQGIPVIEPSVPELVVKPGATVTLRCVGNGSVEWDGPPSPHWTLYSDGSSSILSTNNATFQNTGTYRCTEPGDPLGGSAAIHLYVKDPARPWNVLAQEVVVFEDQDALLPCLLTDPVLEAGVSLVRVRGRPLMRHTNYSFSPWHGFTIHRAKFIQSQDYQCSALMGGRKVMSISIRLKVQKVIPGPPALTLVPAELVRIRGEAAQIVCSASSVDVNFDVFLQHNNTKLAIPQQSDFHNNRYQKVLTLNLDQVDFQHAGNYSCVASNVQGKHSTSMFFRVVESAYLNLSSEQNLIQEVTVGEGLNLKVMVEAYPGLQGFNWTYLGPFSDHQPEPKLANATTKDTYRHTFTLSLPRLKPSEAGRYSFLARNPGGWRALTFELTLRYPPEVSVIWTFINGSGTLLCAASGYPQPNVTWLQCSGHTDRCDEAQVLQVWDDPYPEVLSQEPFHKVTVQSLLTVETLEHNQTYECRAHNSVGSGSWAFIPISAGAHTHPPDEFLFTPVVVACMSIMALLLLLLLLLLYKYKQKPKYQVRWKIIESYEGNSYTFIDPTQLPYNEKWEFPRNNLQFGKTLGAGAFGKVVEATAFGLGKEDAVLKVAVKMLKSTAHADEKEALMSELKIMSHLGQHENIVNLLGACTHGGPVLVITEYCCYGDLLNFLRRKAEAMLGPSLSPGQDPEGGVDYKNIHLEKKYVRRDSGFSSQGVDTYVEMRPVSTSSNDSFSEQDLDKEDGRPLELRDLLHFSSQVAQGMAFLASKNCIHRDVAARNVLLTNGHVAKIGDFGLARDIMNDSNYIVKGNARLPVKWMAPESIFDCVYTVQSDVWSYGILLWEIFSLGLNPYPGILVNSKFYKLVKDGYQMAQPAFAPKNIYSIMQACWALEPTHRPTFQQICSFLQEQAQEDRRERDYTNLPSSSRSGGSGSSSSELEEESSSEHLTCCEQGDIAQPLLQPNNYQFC

inhibition [6] [%] | inhibition [9] [%] | inhibition [10] [%] | inhibition [11] [%] | inhibition [12] [%] | inhibition [14] [%] | inhibition [15] [%] | inhibition [16] [%] | inhibition [17] [%] | inhibition [18] [%] | inhibition [20] [%] | inhibition [21] [%] | inhibition [22] [%] | Structure (SMILES) | Activity (A-375 [1]) | IC50 (SW-620 [2]; sw-620) | IC50 (A-375 [3]) [nM] | Activity (SW-620 [4]) | inhibition (A-375 [7]) | inhibition (A-375 [13]) | IC50 (SW-620 [2]; [44]) [nM] | other results
> 80 | > 80 | > 80 | > 80 | > 80 | > 80 | – | – | – | – | – | – | – | CCCS(=O)(=O)Nc1ccc(F)c(C(=O)c2c[nH]c3ncc(-c4ccc(Cl)cc4)cc23)c1F [VEMURAFENIB] | Active | Not Active | 90 | inactive | Active | Active | – | inhibition (SW620 [5]): inactive; inhibition (SW620 [8]): inactive
– | > 80 | > 80 | > 80 | > 80 | > 80 | – | – | – | – | – | – | – | CCCS(=O)(=O)Nc1ccc(F)c(C(=O)c2c[nH]c3ncc(Cl)cc23)c1F | – | – | – | – | – | – | – | –
> 80 | – | – | > 80 | > 80 | > 80 | > 80 | > 80 | > 80 | > 80 | > 80 | > 80 | > 80 | Cc1ccc(NC(=O)c2cccc(C(C)(C)C#N)c2)cc1Nc1ccc2ncn(C)c(=O)c2c1 | Active | – | 40 | Active | Active | Active | 170 | inhibition [19]: > 80%; inhibition [23]: > 80%; inhibition [24]: > 80%; inhibition [25]: > 80%; inhibition [26]: > 80%; inhibition [27]: > 80%; inhibition (SW620 [28]): inactive; inhibition [29]: > 80%; inhibition [30]: > 80%; inhibition [31]: > 80%; inhibition [32]: > 80%; inhibition [33]: > 80%; inhibition [34]: > 80%
> 80 | – | > 80 | > 80 | – | – | – | – | – | – | – | > 80 | – | CCN(C)S(=O)(=O)Nc1ccc(F)c(C(=O)c2c[nH]c3ncc(-c4ccc(Cl)cc4)cc23)c1F | Active | Not Active | 560 | inactive | Active | Active | – | inhibition [35]: > 80%; IC50 [36]: 1410 nM; IC50 [37]: 690 nM
– | – | > 80 | > 80 | > 80 | > 80 | > 80 | > 80 | > 80 | > 80 | > 80 | > 80 | > 80 | CC(C)(C#N)c1cccc(C(=O)Nc2ccc(F)c(C(=O)c3c[nH]c4ncc(Cl)cc34)c2F)c1 | Active | – | ~10000 | Active | Active | Active | 2810 | inhibition [38]: > 80%; inhibition [39]: > 80%; IC50 [36]: 48 nM; inhibition [40]: > 80%; IC50 [37]: 56 nM; inhibition [41]: > 80%; inhibition [23]: > 80%; inhibition [24]: > 80%; inhibition [25]: > 80%; inhibition [42]: > 80%; inhibition [26]: > 80%; inhibition [27]: > 80%; inhibition (SW620 [28]): inactive; inhibition [29]: > 80%; inhibition [43]: > 80%; inhibition [30]: > 80%; inhibition [31]: > 80%; inhibition [32]: > 80%; inhibition [33]: > 80%; inhibition [34]: > 80%
